Data from PubChem BioAssay AID504519 (The Scripps Research Institute Molecular Screening Center, 2011).
The source made the active and inactive calls.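 Rule for the calls: active = labelling ratio, compound over solvent, at most 0.5 for PAFAH2 while all off-target serine hydrolases stay above 0.5; inactive = the rest.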

Key:
Test in all cases: proteome-wide serine hydrolase selectivity in cells, late-stage follow-up, selectivity assay for PAFAH2 inhibitor project, LC-MS, SILAC, BW5147 murine T cells (AID 504519)
[1] = tested on: LYPLA2; conditions: SILAC ABPP LC-MS/MS ratio, active compounds read low
How it was run: (§1)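 Material – murine T-cell hybridoma line derived from BW5147, SILAC-labeled (light or heavy) · Probe or stimulus – FP-biotin probe on lysates · Doses – test compound on light cells, DMSO vehicle on heavy cells, in situ · Measured by – MudPIT LC/LC-MS/MS after biotin enrichment · Read-out – Per-protein light/heavy peptide intensity ratio, 1 meaning no inhibition · Controls – heavy DMSO-treated cells as reference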

[2] = tested on: APEH; conditions: SILAC ABPP LC-MS/MS ratio, active compounds read low
How it was run: as §1

[3] = target: Platelet-activating factor acetylhydrolase 2, cytoplasmic (Mus musculus) (UniProt Q8VDG7); conditions: SILAC ABPP LC-MS/MS ratio, PAFAH2, active compounds read low
How it was run: as §1

[4] = target: Prolyl endopeptidase (Mus musculus) (UniProt Q9QUR6); conditions: SILAC ABPP LC-MS/MS ratio, PREP, active compounds read low
How it was run: as §1

[5] = tested on: PNPLA7; conditions: SILAC ABPP LC-MS/MS ratio, active compounds read low
How it was run: as §1

[6] = tested on: BAT5; conditions: SILAC ABPP LC-MS/MS ratio, active compounds read low
How it was run: as §1

[7] = tested on: FAM108A; conditions: SILAC ABPP LC-MS/MS ratio, active compounds read low
How it was run: as §1

[8] = tested on: PREPL; conditions: SILAC ABPP LC-MS/MS ratio, active compounds read low
How it was run: as §1

[9] = tested on: PRCP; conditions: SILAC ABPP LC-MS/MS ratio, active compounds read low
How it was run: as §1

[10] = tested on: DPP8; conditions: SILAC ABPP LC-MS/MS ratio, active compounds read low
How it was run: as §1

[11] = tested on: ACOT7; conditions: SILAC ABPP LC-MS/MS ratio, active compounds read low
How it was run: as §1

[12] = tested on: PPME1; conditions: SILAC ABPP LC-MS/MS ratio, active compounds read low
How it was run: as §1

[13] = tested on: LACTB; conditions: SILAC ABPP LC-MS/MS ratio, active compounds read low
How it was run: as §1

[14] = tested on: PLA2G6; conditions: SILAC ABPP LC-MS/MS ratio, active compounds read low
How it was run: as §1

[15] = tested on: ABHD10; conditions: SILAC ABPP LC-MS/MS ratio, active compounds read low
How it was run: as §1

[16] = tested on: FASN; conditions: SILAC ABPP LC-MS/MS ratio, active compounds read low
How it was run: as §1

[17] = tested on: FAAH; conditions: SILAC ABPP LC-MS/MS ratio, active compounds read low
How it was run: as §1

[18] = tested on: ACOT2; conditions: SILAC ABPP LC-MS/MS ratio, active compounds read low
How it was run: as §1

[19] = tested on: ABHD12; conditions: SILAC ABPP LC-MS/MS ratio, active compounds read low
How it was run: as §1

[20] = tested on: IAH1; conditions: SILAC ABPP LC-MS/MS ratio, active compounds read low
How it was run: as §1

[21] = tested on: PAFAH1B2; conditions: SILAC ABPP LC-MS/MS ratio, active compounds read low
How it was run: as §1

[22] = tested on: FAM108C; conditions: SILAC ABPP LC-MS/MS ratio, active compounds read low
How it was run: as §1

[23] = tested on: SIAE; conditions: SILAC ABPP LC-MS/MS ratio, active compounds read low
How it was run: as §1

[24] = tested on: PARL; conditions: SILAC ABPP LC-MS/MS ratio, active compounds read low
How it was run: as §1

[25] = tested on: DPP7; conditions: SILAC ABPP LC-MS/MS ratio, active compounds read low
How it was run: as §1

[26] = tested on: ACOT1; conditions: SILAC ABPP LC-MS/MS ratio, active compounds read low
How it was run: as §1

[27] = tested on: DPP4; conditions: SILAC ABPP LC-MS/MS ratio, active compounds read low
How it was run: as §1

[28] = tested on: SERHL; conditions: SILAC ABPP LC-MS/MS ratio, active compounds read low
How it was run: as §1

[29] = tested on: AADACL1; conditions: SILAC ABPP LC-MS/MS ratio, active compounds read low
How it was run: as §1

[30] = tested on: DDHD1; conditions: SILAC ABPP LC-MS/MS ratio, active compounds read low
How it was run: as §1

[31] = tested on: LYPLA3; conditions: SILAC ABPP LC-MS/MS ratio, active compounds read low
How it was run: as §1

[32] = tested on: PNPLA6; conditions: SILAC ABPP LC-MS/MS ratio, active compounds read low
How it was run: as §1

[33] = tested on: ABHD11; conditions: SILAC ABPP LC-MS/MS ratio, active compounds read low
How it was run: as §1

[34] = tested on: ABHD6; conditions: SILAC ABPP LC-MS/MS ratio, active compounds read low
How it was run: as §1

[35] = tested on: CTSA; conditions: SILAC ABPP LC-MS/MS ratio, active compounds read low
How it was run: as §1

[36] = tested on: ESD; conditions: SILAC ABPP LC-MS/MS ratio, active compounds read low
How it was run: as §1

[37] = tested on: PAFAH1B3; conditions: SILAC ABPP LC-MS/MS ratio, active compounds read low
How it was run: as §1

[38] = tested on: ABHD13; conditions: SILAC ABPP LC-MS/MS ratio, active compounds read low
How it was run: as §1

[39] = tested on: FAM108B1; conditions: SILAC ABPP LC-MS/MS ratio, active compounds read low
How it was run: as §1

[40] = tested on: LIPA; conditions: SILAC ABPP LC-MS/MS ratio, active compounds read low
How it was run: as §1

[41] = tested on: DPP9; conditions: SILAC ABPP LC-MS/MS ratio, active compounds read low
How it was run: as §1

[42] = tested on: LYPLA1; conditions: SILAC ABPP LC-MS/MS ratio, active compounds read low
How it was run: as §1

Prolyl endopeptidase (Mus musculus), sequence (Q9QUR6 whole entry, looked up): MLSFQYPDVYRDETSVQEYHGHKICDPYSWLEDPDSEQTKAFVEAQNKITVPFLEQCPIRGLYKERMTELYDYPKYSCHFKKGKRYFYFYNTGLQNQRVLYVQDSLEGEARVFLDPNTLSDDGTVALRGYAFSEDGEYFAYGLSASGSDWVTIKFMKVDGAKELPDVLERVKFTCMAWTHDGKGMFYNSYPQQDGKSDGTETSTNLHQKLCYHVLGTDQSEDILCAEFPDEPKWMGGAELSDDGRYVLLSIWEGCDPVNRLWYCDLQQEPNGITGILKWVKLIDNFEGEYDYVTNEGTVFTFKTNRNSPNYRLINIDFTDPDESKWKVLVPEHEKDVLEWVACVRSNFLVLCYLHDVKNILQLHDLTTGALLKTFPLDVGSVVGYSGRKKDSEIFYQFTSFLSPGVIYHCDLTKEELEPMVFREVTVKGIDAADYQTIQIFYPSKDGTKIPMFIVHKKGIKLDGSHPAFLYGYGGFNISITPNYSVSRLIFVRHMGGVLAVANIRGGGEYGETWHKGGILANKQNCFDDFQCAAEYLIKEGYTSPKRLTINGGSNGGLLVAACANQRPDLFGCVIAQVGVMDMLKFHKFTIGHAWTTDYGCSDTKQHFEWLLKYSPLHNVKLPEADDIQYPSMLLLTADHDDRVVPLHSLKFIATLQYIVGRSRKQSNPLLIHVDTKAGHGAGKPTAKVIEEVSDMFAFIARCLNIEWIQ
Platelet-activating factor acetylhydrolase 2, cytoplasmic (Mus musculus), sequence (Q8VDG7 whole entry, looked up): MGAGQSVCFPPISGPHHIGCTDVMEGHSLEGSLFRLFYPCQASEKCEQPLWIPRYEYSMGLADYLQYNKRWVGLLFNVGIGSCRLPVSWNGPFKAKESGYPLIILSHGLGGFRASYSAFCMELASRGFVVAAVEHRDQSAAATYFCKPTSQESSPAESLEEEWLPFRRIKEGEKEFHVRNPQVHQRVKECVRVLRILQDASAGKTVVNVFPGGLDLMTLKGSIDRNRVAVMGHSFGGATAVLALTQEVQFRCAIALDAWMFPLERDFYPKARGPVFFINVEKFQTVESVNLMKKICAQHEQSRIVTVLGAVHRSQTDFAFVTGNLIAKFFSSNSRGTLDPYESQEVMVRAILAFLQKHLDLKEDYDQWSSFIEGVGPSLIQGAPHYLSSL

Structure (SMILES): O=C(N1CCCC1)n1ncc(-c2ccc(-c3ccccc3)cc2)n1
- SILAC ratio inhibitor/DMSO [1]: 1.4 (inactive)
- SILAC ratio inhibitor/DMSO [2]: 1 (inactive)
- SILAC ratio inhibitor/DMSO [3]: 0
- SILAC ratio inhibitor/DMSO [4]: 1.3 (inactive)
- SILAC ratio inhibitor/DMSO [5]: 1.6 (inactive)
- SILAC ratio inhibitor/DMSO [6]: 1.3 (inactive)
- SILAC ratio inhibitor/DMSO [7]: 1.1 (inactive)
- SILAC ratio inhibitor/DMSO [8]: 1.3 (inactive)
- SILAC ratio inhibitor/DMSO [9]: 1.4 (inactive)
- SILAC ratio inhibitor/DMSO [10]: 1.3 (inactive)
- SILAC ratio inhibitor/DMSO [11]: 1.2 (inactive)
- SILAC ratio inhibitor/DMSO [12]: 1.2 (inactive)
- SILAC ratio inhibitor/DMSO [13]: 1.3 (inactive)
- SILAC ratio inhibitor/DMSO [14]: 0.91 (inactive)
- SILAC ratio inhibitor/DMSO [15]: 1.4 (inactive)
- SILAC ratio inhibitor/DMSO [16]: 1.3 (inactive)
- SILAC ratio inhibitor/DMSO [17]: 1.3 (inactive)
- SILAC ratio inhibitor/DMSO [18]: 1.2 (inactive)
- SILAC ratio inhibitor/DMSO [19]: 1.3 (inactive)
- SILAC ratio inhibitor/DMSO [20]: 1.2 (inactive)
- SILAC ratio inhibitor/DMSO [21]: 1.2 (inactive)
- SILAC ratio inhibitor/DMSO [22]: 1.3 (inactive)
- SILAC ratio inhibitor/DMSO [23]: 1.3 (inactive)
- SILAC ratio inhibitor/DMSO [24]: 1.2 (inactive)
- SILAC ratio inhibitor/DMSO [25]: 1.2 (inactive)
- SILAC ratio inhibitor/DMSO [26]: 1.2 (inactive)
- SILAC ratio inhibitor/DMSO [27]: 1.2 (inactive)
- SILAC ratio inhibitor/DMSO [28]: 1.1 (inactive)
- SILAC ratio inhibitor/DMSO [29]: 1.3 (inactive)
- SILAC ratio inhibitor/DMSO [30]: 1.4 (inactive)
- SILAC ratio inhibitor/DMSO [31]: 1.3 (inactive)
- SILAC ratio inhibitor/DMSO [32]: 1.6 (inactive)
- SILAC ratio inhibitor/DMSO [33]: 1.4 (inactive)
- SILAC ratio inhibitor/DMSO [34]: 0.59 (inactive)
- SILAC ratio inhibitor/DMSO [35]: 1.1 (inactive)
- SILAC ratio inhibitor/DMSO [36]: 1 (inactive)
- SILAC ratio inhibitor/DMSO [37]: 1.3 (inactive)
- SILAC ratio inhibitor/DMSO [38]: 1.2 (inactive)
- SILAC ratio inhibitor/DMSO [39]: 1.2 (inactive)
- SILAC ratio inhibitor/DMSO [40]: 1.6 (inactive)
- SILAC ratio inhibitor/DMSO [41]: 1.3 (inactive)
- SILAC ratio inhibitor/DMSO [42]: 1.3 (inactive)
